# Experimental data of several laboratories.
# Compare with care: the assays were run in different laboratories.
# BRAF: Serine/threonine-protein kinase B-raf (BRAF, Homo sapiens, UniProt P15056)
Structure (SMILES),target,read-out,mode,technique,concentration,measurement,result
COc1ncccc1-c1cnn2ccc(N3CCN(C(=O)OC(C)C)CC3)nc12,BRAF,binding,,competition with immobilised ligand,1 µM,remaining binding,100%
O=c1[nH]c2ccccc2n1C1CCN(Cc2ccc(-c3[nH]c4cc5ncnc5cc4nc3-c3ccccc3)cc2)CC1,BRAF,cell-free assay,,,0.5 µM,remaining signal,101%
C#Cc1n[nH]c2c(-c3cn(C(C)c4ccccn4)c(=O)[nH]c3=O)cc(F)cc12 (centres unmarked),BRAF,enzyme activity,inhibitor,,1 µM,inhibition,-2.7%
Cc1nn(C)cc1-c1nc2c(N3CCN(Cc4ccc(Cl)cc4)CC3)c(Cl)cnc2[nH]1,"Serine/threonine-protein kinase B-raf (BRAF, Homo sapiens, UniProt P15056, V600E)",binding,,competition with immobilised ligand,1 µM,remaining binding,100%
CNS(=O)(=O)Nc1nccc(Cc2c(C)c3ccc(Oc4ncccn4)cc3oc2=O)c1F,BRAF,cell-free assay,,competition with immobilised ligand,10 µM,inhibition,89%
Nc1ncc(-c2nc(N3CCOCC3)nc(N3CCOCC3)n2)c(C(F)F)n1,BRAF,binding,,competition with immobilised ligand,10 µM,remaining binding,36%
Cn1cc(-c2cccc(N3CCc4c(sc5c4CC(C)(C)C5)C3=O)c2CO)cc(Nc2ccncn2)c1=O,BRAF,enzyme activity,inhibitor,,1 µM,inhibition,21%
N#CC1(c2ccccn2)CCN(Cc2cc(C(=O)O)c(=O)n3ccccc23)CC1,BRAF,cell-free assay,,competition with immobilised ligand,1 µM,remaining binding,93%
C#Cc1n[nH]c2c(-c3cn([C@@H](C)c4ccccc4)c(=O)[nH]c3=O)cc(F)cc12,BRAF,enzyme activity,inhibitor,,0.1 µM,inhibition,-2.9%
Cn1cc(-c2cc(F)cc(N3CCn4c(cc5c4CCCC5)C3=O)c2CO)cc(Nc2ccc(N3CCN(C4COC4)CC3)cn2)c1=O,BRAF,enzyme activity,inhibitor,,0.1 µM,inhibition,7%
Cn1cncc1[C@@](O)(COc1ccc(C#N)cc1-c1ccc(OC(F)(F)F)cc1)c1ccc(C#N)cc1,BRAF,cell-free assay,,competition with immobilised ligand,1 µM,remaining binding,100%
